The nature of data set [1]: In vitro inhibitory constant against rat liver alcohol dehydrogenase was determined. In a few lines:
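Enzymes partially purified from liver (DEAE-cellulose, then AMP-agarose affinity), all steps 0–5 °C. Ethanol varied 0.4–2 mM, 0.5 mM NAD+, 83 mM potassium phosphate pH 7.3 with 40 mM KCl, 37 °C. At least three inhibitor levels; 32 initial velocities by A340. Kii from uncompetitive fit; one or two experiments.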

For data set [2], the system named is Alcohol dehydrogenase (Macaca mulatta). In words: In vitro inhibitory constant against monkey liver alcohol dehydrogenase was determined. Particulars: Cercopithecidae.
The species entered for the next data set is Rattus norvegicus. In words: The Kii was determined with varied concentrations of inhibitor and ethanol by determining blood alcohol concentration in rats. In kind it is functional. In short, it runs like this:
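Fed male Sprague-Dawley rats (175–280 g) given inhibitor ip at 0–1.0 mmol/kg in saline, then 10 min later ethanol 19.6 mmol/kg ip. Tail blood ethanol measured over time by GC with tert-butyl alcohol internal standard. Initial elimination rate taken from tangent after 60-min absorption phase; Kii by nonlinear fit.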

Data set [3] can be described thus: Compound dose that causes 50% toxicity in mice was determined. It is filed as organism-based. Particulars: mouse, in vivo. In short, it runs like this: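 Fed male Swiss-Webster mice (16–20 g) given ip injections of sulfoxide solutions at 0.1–10 M (the concentration of the injected solution), at 0.1 mL/10 g body weight.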
Data set [4] deals with Alcohol dehydrogenase (Equus caballus) (UniProt P00327+P00328). In words: In vitro inhibitory constant against horse liver alcohol dehydrogenase was determined.

Experimental findings from ChEMBL document CHEMBL1123090, “Inhibition of liver alcohol dehydrogenase and ethanol metabolism by 3-substituted thiolane 1-oxides” (J Med Chem, 1985) are described below.

Usually LD50 stands for the dose at which mortality reaches 50%.

Take `[O-][S+]1CCC(c2ccccc2)C1` (centres undefined): the Kii worked out at 1.1 µM in data set [1], 1.5 µM in data set [2], 87 µmol/kg in the data set listed under Rattus norvegicus and 0.36 µM in data set [4]. The molecule further gave an LD50 in data set [3] of 4000 µmol/kg.
For `CCCCC1CC[S+]([O-])C1` (centres undefined), in that order: 1.1 µM, 2.3 µM, 11 µmol/kg, 0.63 µM and 1400 µmol/kg.
For `CC1CC[S+]([O-])C1` (centres undefined), in that order: 19 µM, 460 µM, 64 µmol/kg, 7.5 µM and 1300 µmol/kg.
For `CCCCCCC1CC[S+]([O-])C1` (centres undefined), in that order: 0.13 µM, 0.35 µM, 65 µmol/kg, 0.19 µM and 770 µmol/kg.
As for `[O-][S+]1CCCC1` [TETRAMETHYLENE SULFOXIDE], the Kii in data set [1] turned out to be 130 µM; in data set [2] it was 1600 µM; in the data set listed under Rattus norvegicus it was 340 µmol/kg. The molecule further had an LD50 in data set [3] of 45000 µmol/kg.
